Here are results for 13 compounds from ChEMBL document CHEMBL3817763, “Exploration of GGTase-I substrate requirements. Part 2: Synthesis and biochemical analysis of novel saturated geranylgeranyl diphosphate analogs” (Bioorg Med Chem Lett, 2016).

Activity calls are given as the source filed them. The rule behind the calls is not given here.

Data set [1] concerns the target T1, Geranylgeranyl transferase type I (Homo sapiens) (UniProt P49354+P53609). In words: Activity at recombinant GGTase1 (unknown origin) using dansyl-GCVLL as co-substrate assessed as protein prenylation at 5 uM incubated for 1.5 hrs by spectrofluorometric method. An outline of the steps: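 Preliminary single-point screen: analog diphosphate 5 µM with 5 µM dansyl-GCVLL and 50 nM GGTase-I; continuous fluorescence read at 1.5 h. Result is given as relative fluorescence increase, normalized to GGPP (1.5 h) set to 1.0. Mean ± SD, n = 3.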

The target in data set [2] is T1, Geranylgeranyl transferase type I (Homo sapiens). In words: Ratio of Kcat to Km for recombinant GGTase1 (unknown origin) using dansyl-GCVLL as co-substrate assessed as protein prenylation by spectrofluorometric method relative to GGPP.
Data set [3] has as its target T2, Protein farnesyltransferase (Homo sapiens) (UniProt P49354+P49356). In words: Activity at recombinant FTase (unknown origin) using dansyl-GCVLS as co-substrate assessed as protein prenylation at 5 uM incubated for 1.5 hrs by spectrofluorometric method. It is filed as protein-complex assay. A digest of the protocol: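 Preliminary single-point screen: analog diphosphate 5 µM with 5 µM dansyl-GCVLS and 50 nM FTase; continuous fluorescence read at 1.5 h. Result is given as relative fluorescence increase, normalized to FPP (5 µM, 1.5 h) set to 1.0. Mean ± SD, n = 3.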

The target of data set [4] is T2, Protein farnesyltransferase (Homo sapiens). Description: Ratio of Kcat to Km for recombinant FTase (unknown origin) using dansyl-GCVLS as co-substrate assessed as protein prenylation by spectrofluorometric method relative to FPP. It is filed as protein-complex assay.
The species entered for the next data set is Homo sapiens. In words: Ratio of Kcat/Km for recombinant FTase (unknown origin) to Kcat/Km for recombinant GGTase1 (unknown origin).
Data set [5] has as its system CC(C)=CCC/C(C)=C/CC/C(C)=C/COP(=O)(O)OP(=O)(O)O. In words: (§1) Ratio of Kcat to Km for recombinant FTase (unknown origin) using dansyl-GCVLS as co-substrate assessed as protein prenylation by spectrofluorometric method. It is filed as protein-complex assay. To be noted: Homo sapiens.
The subject of data set [6] is CCCCCCCCCCCC/C(C)=C/COP(=O)(O)OP(=O)(O)O. The description is as §1. It is filed as protein-complex assay. To be noted: Homo sapiens.
Data set [7] has as its system CC(C)=CCCCCCCCCCC/C(C)=C/COP(=O)(O)OP(=O)(O)O. Described as §1. It counts as protein-complex assay. Particulars: Homo sapiens.
Data set [8] deals with C/C(=C\COP(=O)(O)OP(=O)(O)O)CC/C=C(\C)CCCC(C)CCCC(C)C. Described as §1. It counts as protein-complex assay. To be noted: Homo sapiens.
Data set [9] deals with CCCCCCCCCCCCC/C(C)=C/COP(=O)(O)OP(=O)(O)O. The data set is described as §1. It is filed as protein-complex assay. Particulars: Homo sapiens.
Data set [10] relates to CCCCCCCC/C(C)=C/CC/C(C)=C/COP(=O)(O)OP(=O)(O)O. The description is as §1. It is filed as protein-complex assay. To be noted: Homo sapiens.
For data set [11], the system named is CCCCCCC/C(C)=C/CC/C(C)=C/COP(=O)(O)OP(=O)(O)O. Described as §1. It counts as protein-complex assay. To be noted: Homo sapiens.
In data set [12] the test system is CCCCCCCCC/C(C)=C/CC/C(C)=C/COP(=O)(O)OP(=O)(O)O. The description is as §1. It is filed as protein-complex assay. Particulars: Homo sapiens.
Data set [13] concerns CCCCCCCCCCC/C(C)=C/COP(=O)(O)OP(=O)(O)O. The data set is described as §1. Particulars: Homo sapiens. It is filed as protein-complex assay.
The subject of data set [14] is CCCCCC/C(C)=C/CC/C(C)=C/COP(=O)(O)OP(=O)(O)O. Described as §1. It is filed as protein-complex assay. To be noted: Homo sapiens.
The subject of data set [15] is CC(C)=CCCCCCCCCC/C(C)=C/COP(=O)(O)OP(=O)(O)O. Described as §1. Particulars: Homo sapiens. It counts as protein-complex assay.
Data set [16] deals with CCCCCCCCCCCC/C(C)=C/COP(=O)(O)OP(=O)(O)O. Description: (§2) Ratio of Kcat to Km for recombinant GGTase1 (unknown origin) using dansyl-GCVLL as co-substrate assessed as protein prenylation by spectrofluorometric method. Particulars: Homo sapiens.
Data set [17] concerns CC(C)=CCCCCCCCCCC/C(C)=C/COP(=O)(O)OP(=O)(O)O. The description is as §2. To be noted: Homo sapiens.
For data set [18], the system named is CC(C)=CCC/C(C)=C/CC/C(C)=C/CC/C(C)=C/COP(=O)(O)OP(=O)(O)O. The data set is described as §2. To be noted: Homo sapiens.
For data set [19], the system named is C/C(=C\COP(=O)(O)OP(=O)(O)O)CC/C=C(\C)CCCC(C)CCCC(C)C. The description is as §2. Particulars: Homo sapiens.
For data set [20], the system named is CCCCCCCCCCCCC/C(C)=C/COP(=O)(O)OP(=O)(O)O. Described as §2. Particulars: Homo sapiens.
For data set [21], the system named is CCCCCCCC/C(C)=C/CC/C(C)=C/COP(=O)(O)OP(=O)(O)O. The data set is described as §2. Particulars: Homo sapiens.
For data set [22], the system named is C/C(=C\CC/C(C)=C/COP(=O)(O)OP(=O)(O)O)CC/C=C(\C)CCCC(C)C. The description is as §2. Particulars: Homo sapiens.
In data set [23] the test system is CCCCCCC/C(C)=C/CC/C(C)=C/COP(=O)(O)OP(=O)(O)O. Described as §2. Particulars: Homo sapiens.
For data set [24], the system named is CCCCCCCCC/C(C)=C/CC/C(C)=C/COP(=O)(O)OP(=O)(O)O. The description is as §2. Particulars: Homo sapiens.
Data set [25] relates to CCCCCCCCCCC/C(C)=C/COP(=O)(O)OP(=O)(O)O. Described as §2. To be noted: Homo sapiens.
Data set [26] deals with CC(C)=CCCCCCCCCC/C(C)=C/COP(=O)(O)OP(=O)(O)O. The description is as §2. To be noted: Homo sapiens.

With `C/C(=C\CC/C(C)=C/COP(=O)(O)OP(=O)(O)O)CC/C=C(\C)CCCC(C)C`, the outcome in data set [1] and in [3] was Active. For the same compound, the Ratio in data set [2] was found to be 0.17.

`CCCCCCCC/C(C)=C/CC/C(C)=C/COP(=O)(O)OP(=O)(O)O`: the outcome in data set [1] and in data set [3] was Active. The Ratio was 0.58 in data set [2], 0.21 in data set [4] and 0.44 in the data set listed under Homo sapiens.

On to `CC(C)=CCCCCCCCCC/C(C)=C/COP(=O)(O)OP(=O)(O)O`, for which the outcome in data set [1] and in [3] was Active. In addition, the results for the Ratio in data set [2] and in data set [4] were 0.02 and 0.15, respectively.

Consider `CCCCCCCCCCCCC/C(C)=C/COP(=O)(O)OP(=O)(O)O`, for which the result in data set [1] and in data set [3] was Active. Also, the Ratio turned out to be 0.16 in data set [2] and 0.09 in data set [4].

As to `CCCCCCC/C(C)=C/CC/C(C)=C/COP(=O)(O)OP(=O)(O)O`, the result in data set [1] and in data set [3] was Active. For the same compound, the figures for the Ratio (in [2]; in data set [4]; in the data set listed under Homo sapiens) were 0.85, 0.15 and 0.22, respectively.

For `CCCCCCCCC/C(C)=C/CC/C(C)=C/COP(=O)(O)OP(=O)(O)O`, the outcome in data set [1] and in [3] was Active. The Ratio in [2] was 0.95; in data set [4], 0.72.

Take “Protein farnesyltransferase (Homo sapiens) (from UniProt P49354+P49356)”: the kcat/Km in data set [5] was determined as 4.6 ×10⁴ /M/s; in data set [6] it was 1.1 ×10⁴ /M/s; in data set [7], 7.1 ×10³ /M/s; in data set [8], 3.5 ×10³ /M/s; in data set [9], 4.1 ×10³ /M/s; in data set [10], 9.7 ×10³ /M/s. The kcat/Km is 7.1 ×10³ /M/s in [11]; 3.3 ×10⁴ /M/s in data set [12]; 8.3 ×10³ /M/s in data set [13]; 1.6 ×10⁴ /M/s in data set [14]; 6.8 ×10³ /M/s in data set [15].

Take “Geranylgeranyl transferase type I (Homo sapiens) (from UniProt P49354+P53609)”: the kcat/Km in [16] worked out at 8.9 ×10² /M/s; in data set [17], 1.9 ×10⁴ /M/s; in [18] it was 3.78 ×10⁴ /M/s; in [19], 1.2 ×10³ /M/s; in [20], 6.2 ×10³ /M/s; in data set [21], 2.2 ×10⁴ /M/s. Also, the kcat/Km was determined as 6.3 ×10³ /M/s in data set [22]; 3.2 ×10⁴ /M/s in data set [23]; 3.6 ×10⁴ /M/s in data set [24]; 3.2 ×10³ /M/s in [25]; 9 ×10² /M/s in [26].

Take `C/C(=C\COP(=O)(O)OP(=O)(O)O)CC/C=C(\C)CCCC(C)CCCC(C)C` (stereo not drawn): the result in data set [1] and in [3] was Active. Also, the Ratio in data set [2] amounted to 0.03; in data set [4], 0.05.

As for `CC(C)=CCCCCCCCCCC/C(C)=C/COP(=O)(O)OP(=O)(O)O`, the outcome in [1] and in [3] was Active. For the same compound, the values for the Ratio in [2] and in data set [4] were 0.5 and 0.15, respectively.

As to `CCCCCCCCCCC/C(C)=C/COP(=O)(O)OP(=O)(O)O`, the result in data set [1] and in data set [3] was Active. The results for the Ratio (in data set [2]; in data set [4]; in the data set listed under Homo sapiens) were 0.08, 0.18 and 2, respectively.

In the case of `CCCCCCCCCCCC/C(C)=C/COP(=O)(O)OP(=O)(O)O`, the outcome in [1] and in [3] was Active. In addition, the Ratio in data set [2] worked out at 0.02; in data set [4], 0.24; in the data set listed under Homo sapiens, 12.

For `CCCCCC/C(C)=C/CC/C(C)=C/COP(=O)(O)OP(=O)(O)O`, the result in data set [1] and in data set [3] was Active. Besides, in data set [4], the Ratio worked out at 0.35.
